Assays:
Format in all cases: functional
[1] = tested on: SW-620; experiment: Growth inhibition of human SW620 cells
[2] = Growth inhibition of human OVCAR8 cells
[3] = Growth inhibition of human HCC2998 cells; conditions: HCC 2998
[4] = tested on: SK-OV-3; experiment: Growth inhibition of human SKOV3 cells
[5] = tested on: MDA-MB-468; experiment: Growth inhibition of human MDA-MB-468 cells
[6] = Growth inhibition of human OVCAR5 cells; conditions: OVCAR-5
[7] = tested on: KM12; experiment: Growth inhibition of human KM12 cells
[8] = tested on: M14; experiment: Growth inhibition of human M14 cells
[9] = Growth inhibition of human RXF393 cells
[10] = tested on: CAKI-1; experiment: Growth inhibition of human CAKI-1 cells
[11] = Growth inhibition of human HCT15 cells
[12] = Cytotoxicity against human renal cancer cells assessed as cell growth at 10 uM relative to control; conditions: Cancer cell lines, read-out: Activity
Procedure, shortened: (§1)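 Single-concentration screen against a panel of human cancer cell lines. Each value is the mean percent growth across the cell lines of that tumour subpanel.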

[13] = tested on: DU-145; experiment: Growth inhibition of human DU145 cells
[14] = tested on: PC-3; experiment: Growth inhibition of human PC3 cells
[15] = tested on: SF-268; experiment: Growth inhibition of human SF268 cells
[16] = Cytotoxicity against human CNSC cells assessed as cell growth at 10 uM relative to control; conditions: read-out: Activity; procedure, shortened: as §1
[17] = Cytotoxicity against human ovarian cancer cells assessed as cell growth at 10 uM relative to control; conditions: Cancer cell lines, read-out: Activity; procedure, shortened: as §1
[18] = Growth inhibition of human UACC62 cells; conditions: UACC-62
[19] = tested on: HL-60(TB); experiment: Growth inhibition of human HL-60(TB) cells
[20] = tested on: HCT-116; experiment: Growth inhibition of human HCT116 cells
[21] = tested on: SN12C; experiment: Growth inhibition of human SN12C cells
[22] = Growth inhibition of human SF295 cells; conditions: SF-295
[23] = tested on: A549; experiment: Growth inhibition of human A549/ATCC cells
[24] = tested on: SK-MEL-2; experiment: Growth inhibition of human SK-MEL-2 cells
[25] = tested on: K562; experiment: Growth inhibition of human K562 cells
[26] = tested on: NCI-H322M; experiment: Growth inhibition of human NCI-H322M cells
[27] = tested on: MDA-MB-435; experiment: Growth inhibition of human MDA-MB-435 cells
[28] = tested on: NCI-H23; experiment: Growth inhibition of human NCI-H23 cells
[29] = tested on: A498; experiment: Growth inhibition of human A498 cells
[30] = Growth inhibition of human Hs 578T cells
[31] = Cytotoxicity against human colon cancer cells assessed as cell growth at 10 uM relative to control; conditions: Cancer cell lines, read-out: Activity; procedure, shortened: as §1
[32] = tested on: RPMI-8226; experiment: Growth inhibition of human RPMI8226 cells
[33] = tested on: T47D; experiment: Growth inhibition of human T47D cells
[34] = tested on: U-251; experiment: Growth inhibition of human U251 cells
[35] = Cytotoxicity against human melanoma cells assessed as cell growth at 10 uM relative to control; conditions: read-out: Activity; procedure, shortened: as §1
[36] = tested on: SNB-19; experiment: Growth inhibition of human SNB19 cells
[37] = tested on: CCRF-CEM; experiment: Growth inhibition of human CCRF-CEM cells
[38] = tested on: MDA-MB-231; experiment: Growth inhibition of human MDA-MB-231 cells
[39] = read-out: LC50 (the source's name)

CC(C)C[C@H](NC(=O)CCn1ccc2ncccc2c1=O)B(O)O
GI50 [1]: 4.62 µM
LC50 [1]: > 100 µM
TGI [1]: > 100 µM
GI50 ([2]; OVCAR-8): 37.5 µM
TGI ([2]; OVCAR-8): > 100 µM
CC50 ([2]; OVCAR-8, read-out: LC50 (the source's name)): > 100 µM
GI50 [3]: 13.6 µM
LC50 [3]: 90.2 µM
TGI [3]: 35 µM
GI50 [4]: > 100 µM
LC50 [4]: > 100 µM
TGI [4]: > 100 µM
GI50 [5]: 2.04 µM
TGI [5]: 9.96 µM
CC50 [5, 39]: > 100 µM
GI50 [6]: 17.1 µM
LC50 [6]: > 100 µM
TGI [6]: > 100 µM
GI50 [7]: 17 µM
LC50 [7]: > 100 µM
TGI [7]: 49.6 µM
GI50 [8]: 4.11 µM
LC50 (concentration killing 50% of cells) [8]: 97.9 µM
TGI [8]: 22.3 µM
GI50 ([9]; RXF 393): 3.29 µM
TGI ([9]; RXF 393): 14.3 µM
CC50 ([9]; RXF 393, read-out: LC50 (the source's name)): 54.2 µM
GI50 [10]: 19.4 µM
TGI [10]: > 100 µM
CC50 [10, 39]: > 100 µM
GI50 ([11]; HCT-15): 21.3 µM
TGI ([11]; HCT-15): > 100 µM
CC50 ([11]; HCT-15, read-out: LC50 (the source's name)): > 100 µM
growth at 10 µM [12]: 76.1%
GI50 [13]: 32.7 µM
TGI [13]: > 100 µM
CC50 [13, 39]: > 100 µM
GI50 [14]: 41.4 µM
TGI [14]: > 100 µM
CC50 [14, 39]: > 100 µM
GI50 [15]: 14.7 µM
LC50 [15]: > 100 µM
TGI [15]: > 100 µM
growth at 10 µM [16]: 82.9%
growth at 10 µM [17]: 84.2%
GI50 [18]: 5.55 µM
LC50 (concentration killing 50% of cells) [18]: > 100 µM
TGI [18]: 48.8 µM
GI50 [19]: 6.88 µM
TGI [19]: > 100 µM
GI50 [20]: 3.3 µM
LC50 [20]: 86.2 µM
TGI [20]: 16.5 µM
GI50 [21]: 18 µM
TGI [21]: > 100 µM
CC50 [21, 39]: > 100 µM
GI50 [22]: 8.92 µM
LC50 [22]: > 100 µM
TGI [22]: 36 µM
GI50 [23]: 38 µM
TGI [23]: > 100 µM
CC50 [23, 39]: > 100 µM
GI50 [24]: 18.3 µM
LC50 [24]: > 100 µM
TGI [24]: > 100 µM
GI50 [25]: 17.2 µM
TGI [25]: > 100 µM
CC50 [25, 39]: > 100 µM
GI50 [26]: > 100 µM
TGI [26]: > 100 µM
CC50 [26, 39]: > 100 µM
GI50 [27]: 2.41 µM
TGI [27]: 7.02 µM
CC50 [27, 39]: 67.8 µM
GI50 [28]: 25.4 µM
TGI [28]: > 100 µM
CC50 [28, 39]: > 100 µM
GI50 [29]: 3.07 µM
LC50 [29]: > 100 µM
TGI [29]: 24.3 µM
GI50 [30]: 15.6 µM
TGI [30]: > 100 µM
CC50 [30, 39]: > 100 µM
growth at 10 µM [31]: 78.1%
GI50 [32]: 3.22 µM
TGI [32]: > 100 µM
CC50 [32, 39]: > 100 µM
GI50 [33]: 4.67 µM
TGI [33]: > 100 µM
CC50 [33, 39]: > 100 µM
GI50 [34]: 33 µM
TGI [34]: > 100 µM
CC50 [34, 39]: > 100 µM
growth at 10 µM [35]: 60.4%
GI50 [36]: 41.2 µM
TGI [36]: > 100 µM
CC50 [36, 39]: > 100 µM
GI50 [37]: 2.35 µM
TGI [37]: > 100 µM
CC50 [37, 39]: > 100 µM
GI50 [38]: 7.94 µM
TGI [38]: 32.5 µM
CC50 [38, 39]: > 100 µM
